Measurements as given in the M2OR odorant receptor database.

Legend:
Settings in all cases: stereoisomer not certain
OR4M2 (Homo sapiens) = OR4M2 (Homo sapiens) (UniProt Q8NGB6)
Outline: (§1)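 Values were gathered from published papers (main text and supplementary material), with extra details requested from the original authors when needed, and checked for typos and inconsistencies. Each receptor–molecule pair is called responsive (active) if the original authors judged the measured signal statistically different from baseline, and non-responsive (inactive) otherwise. Assay methods varied by source, often transient mammalian cell-line luciferase assays. Recorded details include cell line, G-protein, co-transfected protein and tags.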

OR4M2B (Homo sapiens) = OR4M2B (Homo sapiens) (UniProt A0A0X1KG70)
Chain of OR4M2B (Homo sapiens) (A0A0X1KG70 whole entry): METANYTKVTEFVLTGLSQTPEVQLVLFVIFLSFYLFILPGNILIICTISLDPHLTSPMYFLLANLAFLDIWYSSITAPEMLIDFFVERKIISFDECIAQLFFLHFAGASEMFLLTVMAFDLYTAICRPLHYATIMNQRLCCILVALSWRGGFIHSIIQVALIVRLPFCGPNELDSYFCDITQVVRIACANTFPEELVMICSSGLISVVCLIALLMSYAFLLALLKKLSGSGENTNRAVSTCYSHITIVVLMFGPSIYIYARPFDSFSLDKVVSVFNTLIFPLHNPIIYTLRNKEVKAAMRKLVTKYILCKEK
Outline: as §1

OR4N2 (Homo sapiens) = OR4N2 (Homo sapiens) (UniProt Q8NGD1)
Chain of OR4N2 (Homo sapiens) (Q8NGD1 whole entry): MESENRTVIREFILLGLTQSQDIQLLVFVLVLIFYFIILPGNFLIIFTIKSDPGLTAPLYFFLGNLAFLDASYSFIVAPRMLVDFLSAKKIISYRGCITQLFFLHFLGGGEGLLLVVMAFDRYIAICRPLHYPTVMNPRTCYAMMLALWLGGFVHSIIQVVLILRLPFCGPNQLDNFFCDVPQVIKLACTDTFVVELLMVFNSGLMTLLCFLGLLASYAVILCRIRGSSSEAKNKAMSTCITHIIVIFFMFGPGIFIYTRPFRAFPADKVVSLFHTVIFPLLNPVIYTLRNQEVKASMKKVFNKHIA
Outline: as §1

OR4N4 (Homo sapiens) = OR4N4 (Homo sapiens) (UniProt Q8N0Y3)
Chain of OR4N4 (Homo sapiens) (Q8N0Y3 whole entry): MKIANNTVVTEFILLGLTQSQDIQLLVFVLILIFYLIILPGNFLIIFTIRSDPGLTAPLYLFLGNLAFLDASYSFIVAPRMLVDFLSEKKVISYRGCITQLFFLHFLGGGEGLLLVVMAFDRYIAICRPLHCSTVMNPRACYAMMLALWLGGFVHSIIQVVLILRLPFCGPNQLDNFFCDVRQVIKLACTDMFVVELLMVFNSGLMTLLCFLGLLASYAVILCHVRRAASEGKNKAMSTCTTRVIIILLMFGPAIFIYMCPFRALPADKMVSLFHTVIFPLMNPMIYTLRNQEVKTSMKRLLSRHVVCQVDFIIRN
Outline: as §1

OR4N4C (Homo sapiens) = OR4N4C (Homo sapiens) (UniProt A0A096LPK9)
Chain of OR4N4C (Homo sapiens) (A0A096LPK9 whole entry): as the sequence (Q8N0Y3 whole entry) above, with M259I counted along it
Outline: as §1

OR4N5 (Homo sapiens) = OR4N5 (Homo sapiens) (UniProt Q8IXE1)
Chain of OR4N5 (Homo sapiens) (Q8IXE1 whole entry): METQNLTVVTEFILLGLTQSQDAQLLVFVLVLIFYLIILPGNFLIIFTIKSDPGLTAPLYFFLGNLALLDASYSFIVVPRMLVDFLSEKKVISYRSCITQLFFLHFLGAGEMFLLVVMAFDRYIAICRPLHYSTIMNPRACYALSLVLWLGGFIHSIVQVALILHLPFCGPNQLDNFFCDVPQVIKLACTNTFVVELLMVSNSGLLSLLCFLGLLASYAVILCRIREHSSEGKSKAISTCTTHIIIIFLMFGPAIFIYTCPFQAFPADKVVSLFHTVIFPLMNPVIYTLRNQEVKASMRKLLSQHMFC
Outline: as §1

OR4M1 H277N V279L L284H = test system: OR4M1 H277N V279L L284H
Outline: as §1

OR4N2 A57V I76T = test system: OR4N2 A57V I76T
Outline: as §1

OR4N2 R260C F279L R290H = test system: OR4N2 R260C F279L R290H
Outline: as §1

OR4N2 = test system: OR4N2
Chain of OR4N2 (as listed by the source): as the sequence (Q8NGD1 whole entry) above, with I76T counted along it
Outline: as §1

Measured: odorant receptor agonist call

Chain of OR4M2 (Homo sapiens) (Q8NGB6 whole entry): as the sequence (A0A0X1KG70 whole entry) above, with E96G, L225F, V239M, H284R counted along it

Cc1c([N+](=O)[O-])c(C)c([N+](=O)[O-])c(C(C)(C)C)c1[N+](=O)[O-]
inactive: OR4M2 (Homo sapiens) | OR4M2B (Homo sapiens) | OR4N2 (Homo sapiens) | OR4N4 (Homo sapiens) | OR4N4C (Homo sapiens) | OR4N5 (Homo sapiens)

C=CCOC(=O)Cc1ccccc1
not listed: OR4M2B (Homo sapiens) | OR4N4C (Homo sapiens)
inactive: all other assays above
